# Published values collected from several papers.
# Protocols differ between the studies behind these lines.
# Target: Testis-specific serine/threonine-protein kinase 2 (TSSK2, Homo sapiens, UniProt Q96PF2)
# One construct used (Q96PF2 1-358): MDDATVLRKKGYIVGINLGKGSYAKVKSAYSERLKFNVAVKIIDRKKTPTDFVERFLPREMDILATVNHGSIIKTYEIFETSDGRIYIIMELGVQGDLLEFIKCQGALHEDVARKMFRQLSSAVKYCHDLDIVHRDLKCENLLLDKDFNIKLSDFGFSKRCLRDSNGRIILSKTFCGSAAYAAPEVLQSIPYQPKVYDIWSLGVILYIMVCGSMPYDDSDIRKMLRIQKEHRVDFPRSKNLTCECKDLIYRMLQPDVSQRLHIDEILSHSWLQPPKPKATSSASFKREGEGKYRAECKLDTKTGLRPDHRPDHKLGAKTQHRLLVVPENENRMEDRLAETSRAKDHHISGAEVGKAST
Structure (SMILES),effect on,mode,method,concentration,quantity,value
COc1cc2ncnc(Nc3ccc(Oc4ccccc4)cc3C)c2cc1OC,enzyme activity,inhibitor,,1 µM,inhibition,-1%
Cc1cnc(NC2CCOCC2)nc1-n1cnc(C(=O)NC(CN)c2cc(F)cc(Cl)c2)c1 (stereo not shown),enzyme activity,inhibitor,radiometric,1 µM,remaining activity,108%
Cc1cc(NC(=O)c2cccc3cc(-c4cccc5[nH]nc(N)c45)ccc23)ccc1F,enzyme activity,inhibitor,,0.1 µM,activity vs control,99%
Cc1ccc(Nc2nccc(N(C)c3ccc4c(C)n(C)nc4c3)n2)cc1S(N)(=O)=O,enzyme activity,inhibitor,,10 µM,inhibition,5%
CCCS(=O)(=O)Nc1ccc(F)c(C(=O)c2c[nH]c3ncc(-c4ccc(Cl)cc4)cc23)c1F,enzyme activity,inhibitor,,1 µM,inhibition,< 10%
CNC(=O)c1cc(Oc2ccc(NC(=O)Nc3ccc(Cl)c(C(F)(F)F)c3)cc2)ccn1,enzyme activity,inhibitor,,0.3 µM,inhibition,-4%
CNc1cccc2cc(C(=O)Nc3ccc(C(=O)O)cc3)c(=O)[nH]c12,enzyme activity,inhibitor,,10 µM,inhibition,3.4%
N#CCCc1ccc2c(c1)-c1[nH]c3ccc([N+](=O)[O-])cc3c1CC(=O)N2,cell-free assay,,,0.5 µM,remaining signal,78.7%
Cc1ccc(NC(=O)c2ccc(C)c(C(F)(F)F)c2)cc1C#Cc1nn(C2CCC(O)CC2)c2ncnc(N)c12 (stereo not shown),cell-free assay,,,10 µM,remaining signal,96%
CCN(CC)CCNC(=O)c1c(C)[nH]c(/C=C2\C(=O)Nc3ccc(F)cc32)c1C,enzyme activity,inhibitor,,10 µM,inhibition,54%
CC(C)(O)[C@H]1CC[C@H](Nc2ccc3ncc(-c4cccc(C(F)(F)F)c4)n3n2)CC1,enzyme activity,inhibitor,,1 µM,remaining activity,101%
CC(C)(C)c1nc2c(s1)c1nc(N)ncc1c1ccc(NS(=O)(=O)c3c(F)cccc3F)c(F)c12,enzyme activity,inhibitor,radiometric,1 µM,remaining activity,95%
O=C(Nc1cnn(-c2csc(C(=O)NC3COC3)c2)c1)Nc1c(F)cccc1Cl,enzyme activity,inhibitor,,5 µM,remaining activity,95.1%
